Measurements gathered from unrelated publications.
Adora1: Adenosine receptor A1 (Adora1, Rattus norvegicus, UniProt P25099)
HRH1: Histamine H1 receptor (HRH1, Homo sapiens, UniProt P35367)

Structure (SMILES)	target	assay	conditions	Ki [nM]
CC(C)[C@@H](CC[C@@H](C)[C@H]1CC[C@H]2[C@@H]3[C@H](O)C[C@H]4C[C@@H](NCCCNCCCCNCCCN)CC[C@]4(C)[C@H]3CC[C@]12C)OS(=O)(=O)O	Tyrosine-protein phosphatase non-receptor type 2 (PTPN2, Homo sapiens, UniProt P17706)	enzyme activity, inhibitor		6000
Nc1nc2ncc(CNc3ccc(C(=O)N[C@@H](CCC(=O)O)C(=O)O)cc3)nc2c(=O)[nH]1	Proton-coupled folate transporter (Homo sapiens, UniProt Q96NT5)	transporter uptake, inhibitor, radiometric	pH 5.5	590
CCCCN1CCC(COC(=O)c2ccc(N)c(OCF)c2)CC1	Muscarinic acetylcholine receptor M4 (CHRM4, Homo sapiens, UniProt P08173)	cell-free assay, radioligand		> 10000
CCn1c(-c2nc3cc(C(=O)N4CCC[C@@H](N)C4)cc(OC)c3n2C)cc2cccnc21	Protein-arginine deiminase type-4 (PADI4, Homo sapiens, UniProt Q9UM07)	enzyme activity, inhibitor		16000
CCCCCN1CCCn2c1nc1c2c(=O)n(C)c(=O)n1C	Adora1	ligand displacement, radioligand	cell membranes	3160
CN(C)c1ccc(/C=C/C=C2\CCc3ccc(OCCCN4CCCCC4)cc3C2=O)cc1	HRH1	ligand displacement, radioligand	cell membranes	1970
C#CCN1CCCn2c1nc1c2c(=O)n(C)c(=O)n1C	Adora1	ligand displacement, radioligand	cell membranes	≥ 25000
NC(=O)CCNC(=S)NCCCC[C@H](NS(=O)(=O)c1cccc(F)c1)C(=O)N[C@@H](Cc1c[nH]c2ccccc12)C(=O)NC1CCC1	NAD-dependent protein deacylase sirtuin-5, mitochondrial (SIRT5, Homo sapiens, UniProt Q9NXA8)	enzyme activity, inhibitor		3300
CC[C@H](NC(=O)[C@H](CS(=O)(=O)CC1CC1)N[C@@H](c1ccc(F)cc1)C(F)(F)F)C(=O)C(=O)NC1CC1	Cathepsin L2 (CTSV, Homo sapiens, UniProt O60911)	enzyme activity, inhibitor, fluorescence	with preincubation	0.25
CN1CCC(C2c3ccccc3C=Cc3ccccc32)CC1	HRH1	cell-free assay, radioligand		0.501
CN(C)c1ccc(/C=C2\CCc3cc(OCCCN4CCCCC4)ccc3C2=O)cc1	HRH1	ligand displacement, radioligand	cell membranes	791
CCCCCCN1CCCn2c1nc1c2c(=O)n(C)c(=O)n1C	Adora1	ligand displacement, radioligand	cell membranes	2870
